Assay results from ChEMBL document CHEMBL1165943, “Design and synthesis of new anticancer pyrimidines with multiple-kinase inhibitory effect” (Bioorg Med Chem, 2010).

Legend:
SR = experiment: Cytotoxicity against human SR cells assessed as cell growth at 0.001 uM after 48 hrs by sulforhodamine B assay; format: functional; details: read-out: Activity
SK-MEL-28 = experiment: Cytotoxicity against human SK-MEL-28 cells assessed as cell growth at 1 uM after 48 hrs by sulforhodamine B assay; format: functional; details: SK-MEL-28, 48 h, read-out: Activity
HCC 2998 [1] = experiment: Cytotoxicity against human HCC2998 cells assessed as cell growth at 0.01 uM after 48 hrs by sulforhodamine B assay; format: functional; details: HCC 2998, 48 h, read-out: Activity
[2] = Cytotoxicity against human […] cells assessed as cell growth at 10 uM after 48 hrs by sulforhodamine B assay; format: functional; details: read-out: Activity
PC-3 [3] = experiment: Cytotoxicity against human PC3 cells assessed as cell growth at 100 nM after 48 hrs by sulforhodamine B assay; format: functional; details: PC-3, 48 h, read-out: Activity
PC-3 [4] = experiment: Growth inhibition of human PC3 cells after 48 hrs by sulforhodamine B assay; format: functional, cell-based
HL-60(TB) = experiment: Cytotoxicity against human HL-60(TB) cells assessed as cell growth at 10 uM after 48 hrs by sulforhodamine B assay; format: functional; details: HL-60, 48 h, read-out: Activity
Procedure, shortened: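 Five-concentration HL-60(TB) test in RPMI 1640 with 5% FBS and 2 mM L-glutamine. Cells are plated at 5,000–40,000/well and a TCA-fixed time-zero plate is read at drug addition after 24 h. Drug is dissolved in DMSO and given as five 10-fold or ½log dilutions for 48 h at 37 °C, 5% CO2. Settled cells are fixed with TCA, stained with SRB and read at 515 nm.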

HCC 2998 [5] = experiment: Cytotoxicity against human HCC2998 cells assessed as cell growth at 1 uM after 48 hrs by sulforhodamine B assay; format: functional; details: HCC 2998, 48 h, read-out: Activity
MCF7 = experiment: Cytotoxicity against human MCF7 cells assessed as cell growth at 1 uM after 48 hrs by sulforhodamine B assay; format: functional; details: MCF7, 48 h, read-out: Activity
NCI-H226 = experiment: Cytotoxicity against human NCI-H226 cells assessed as cell growth at 1 uM after 48 hrs by sulforhodamine B assay; format: functional; details: NCI-H226, 48 h, read-out: Activity
RXF 393 = experiment: Cytotoxicity against human RXF393 cells assessed as cell growth at 0.001 uM after 48 hrs by sulforhodamine B assay; format: functional; details: RXF 393, 48 h, read-out: Activity
HCC 2998 [6] = experiment: Cytotoxicity against human HCC2998 cells assessed as cell growth at 10 uM after 48 hrs by sulforhodamine B assay; format: functional; details: HCC 2998, 48 h, read-out: Activity
[7] = target: Proto-oncogene tyrosine-protein kinase receptor Ret (Homo sapiens) (UniProt P07949); experiment: Inhibition of RET at 10 uM by HotSpot assay
[8] = target: Glycogen synthase kinase-3 beta (Homo sapiens) (UniProt P49841); experiment: Inhibition of GSK3-beta at 10 uM by HotSpot assay
Glycogen synthase kinase-3 beta (Homo sapiens), sequence (P49841 whole entry, looked up): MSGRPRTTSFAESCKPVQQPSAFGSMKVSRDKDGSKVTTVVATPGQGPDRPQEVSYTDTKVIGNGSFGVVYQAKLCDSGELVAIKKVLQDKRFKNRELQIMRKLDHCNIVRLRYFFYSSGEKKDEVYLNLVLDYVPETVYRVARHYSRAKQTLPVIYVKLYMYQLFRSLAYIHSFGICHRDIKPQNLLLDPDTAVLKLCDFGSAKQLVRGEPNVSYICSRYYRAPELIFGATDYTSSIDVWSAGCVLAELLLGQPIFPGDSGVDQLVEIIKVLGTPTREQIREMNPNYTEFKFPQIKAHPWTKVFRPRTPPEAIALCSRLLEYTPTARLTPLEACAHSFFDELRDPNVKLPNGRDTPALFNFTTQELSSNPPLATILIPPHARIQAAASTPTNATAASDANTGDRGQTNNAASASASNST

[9] = target: Myotonin-protein kinase (Homo sapiens) (UniProt Q09013); experiment: Inhibition of DMPK at 10 uM by HotSpot assay
[10] = target: Proto-oncogene tyrosine-protein kinase ROS (Homo sapiens) (UniProt P08922); experiment: Inhibition of ROS at 10 uM by HotSpot assay
[11] = target: Macrophage colony-stimulating factor 1 receptor (Homo sapiens) (UniProt P07333); experiment: Inhibition of FMS at 10 uM by HotSpot assay
[12] = target: Homeodomain-interacting protein kinase 1 (Homo sapiens) (UniProt Q86Z02); experiment: Inhibition of HIPK1 at 10 uM by HotSpot assay
Homeodomain-interacting protein kinase 1 (Homo sapiens), sequence (Q86Z02 whole entry, looked up): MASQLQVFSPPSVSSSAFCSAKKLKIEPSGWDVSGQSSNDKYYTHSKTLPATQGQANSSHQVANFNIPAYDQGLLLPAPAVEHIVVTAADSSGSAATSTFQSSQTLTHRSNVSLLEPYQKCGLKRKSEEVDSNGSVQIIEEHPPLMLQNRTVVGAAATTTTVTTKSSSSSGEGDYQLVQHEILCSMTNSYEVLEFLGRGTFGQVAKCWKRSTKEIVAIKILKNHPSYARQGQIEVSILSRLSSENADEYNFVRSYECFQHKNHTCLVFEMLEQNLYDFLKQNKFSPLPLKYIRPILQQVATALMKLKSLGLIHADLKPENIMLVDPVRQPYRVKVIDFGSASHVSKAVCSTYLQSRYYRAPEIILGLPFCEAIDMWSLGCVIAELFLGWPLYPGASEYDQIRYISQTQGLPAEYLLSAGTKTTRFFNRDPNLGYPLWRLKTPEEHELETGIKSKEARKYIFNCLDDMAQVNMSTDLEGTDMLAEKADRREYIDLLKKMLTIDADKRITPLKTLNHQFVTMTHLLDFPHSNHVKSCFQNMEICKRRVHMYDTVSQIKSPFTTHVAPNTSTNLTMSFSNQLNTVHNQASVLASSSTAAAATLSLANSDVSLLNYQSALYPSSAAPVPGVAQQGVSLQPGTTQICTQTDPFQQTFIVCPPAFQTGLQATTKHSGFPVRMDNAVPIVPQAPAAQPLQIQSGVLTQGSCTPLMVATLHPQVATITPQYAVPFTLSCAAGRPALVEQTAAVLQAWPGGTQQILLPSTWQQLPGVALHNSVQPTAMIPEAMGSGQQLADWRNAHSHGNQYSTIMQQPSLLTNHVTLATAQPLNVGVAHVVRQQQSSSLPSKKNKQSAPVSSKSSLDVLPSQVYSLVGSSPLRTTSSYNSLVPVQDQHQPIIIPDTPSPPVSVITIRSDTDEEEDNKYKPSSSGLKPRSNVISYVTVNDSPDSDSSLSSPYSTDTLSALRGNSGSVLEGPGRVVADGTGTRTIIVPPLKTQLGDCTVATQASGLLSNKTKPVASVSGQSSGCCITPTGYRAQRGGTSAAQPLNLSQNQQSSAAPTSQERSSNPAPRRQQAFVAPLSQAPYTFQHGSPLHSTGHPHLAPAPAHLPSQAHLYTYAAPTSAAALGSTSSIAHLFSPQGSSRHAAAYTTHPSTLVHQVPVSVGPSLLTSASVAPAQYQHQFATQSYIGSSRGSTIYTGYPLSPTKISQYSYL

[13] = target: [Pyruvate dehydrogenase (acetyl-transferring)] kinase isozyme 1, mitochondrial (Homo sapiens) (UniProt Q15118); experiment: Inhibition of PDK1 at 10 uM by HotSpot assay
[14] = target: Tyrosine-protein kinase Yes (Homo sapiens) (UniProt P07947); experiment: Inhibition of YES1 at 10 uM by HotSpot assay
Tyrosine-protein kinase Yes (Homo sapiens), sequence (P07947 2-543 limits assumed): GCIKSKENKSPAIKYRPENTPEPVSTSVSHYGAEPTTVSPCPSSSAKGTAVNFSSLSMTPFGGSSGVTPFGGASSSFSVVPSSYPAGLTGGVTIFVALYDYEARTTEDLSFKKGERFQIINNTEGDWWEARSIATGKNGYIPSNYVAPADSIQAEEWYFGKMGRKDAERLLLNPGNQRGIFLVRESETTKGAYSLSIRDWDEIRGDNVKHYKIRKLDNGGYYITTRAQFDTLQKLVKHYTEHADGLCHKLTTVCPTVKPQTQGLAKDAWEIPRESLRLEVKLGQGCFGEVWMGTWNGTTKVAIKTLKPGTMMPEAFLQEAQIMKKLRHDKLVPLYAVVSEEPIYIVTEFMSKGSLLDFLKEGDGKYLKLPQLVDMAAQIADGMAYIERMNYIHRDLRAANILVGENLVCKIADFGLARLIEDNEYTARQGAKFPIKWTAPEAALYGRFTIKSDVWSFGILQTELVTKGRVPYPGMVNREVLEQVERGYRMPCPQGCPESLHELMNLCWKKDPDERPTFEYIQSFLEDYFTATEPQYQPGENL

[15] = target: Proto-oncogene tyrosine-protein kinase Src (Homo sapiens) (UniProt P12931); experiment: Inhibition of c-SRC at 10 uM by HotSpot assay
Proto-oncogene tyrosine-protein kinase Src (Homo sapiens), sequence (P12931 2-536 limits assumed): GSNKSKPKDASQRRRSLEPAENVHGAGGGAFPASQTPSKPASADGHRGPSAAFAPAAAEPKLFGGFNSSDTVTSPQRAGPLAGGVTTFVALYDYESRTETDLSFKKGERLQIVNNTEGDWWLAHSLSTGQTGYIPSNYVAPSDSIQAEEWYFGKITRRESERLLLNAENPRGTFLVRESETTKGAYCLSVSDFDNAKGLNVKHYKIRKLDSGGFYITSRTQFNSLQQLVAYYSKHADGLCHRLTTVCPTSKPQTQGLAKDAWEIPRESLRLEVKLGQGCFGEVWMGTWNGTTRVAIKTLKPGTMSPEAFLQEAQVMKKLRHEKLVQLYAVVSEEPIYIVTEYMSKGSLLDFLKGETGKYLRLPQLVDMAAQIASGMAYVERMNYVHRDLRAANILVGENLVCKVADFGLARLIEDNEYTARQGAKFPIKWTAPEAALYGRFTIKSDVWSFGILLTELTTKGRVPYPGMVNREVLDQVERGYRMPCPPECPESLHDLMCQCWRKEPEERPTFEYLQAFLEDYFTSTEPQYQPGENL

[16] = target: Aurora kinase A (Homo sapiens) (UniProt O14965); experiment: Inhibition of Aurora A at 10 uM by HotSpot assay
[17] = target: Mitogen-activated protein kinase 14 (Homo sapiens) (UniProt Q16539); experiment: Inhibition of p38alpha at 10 uM by HotSpot assay
Mitogen-activated protein kinase 14 (Homo sapiens), sequence (Q16539 whole entry): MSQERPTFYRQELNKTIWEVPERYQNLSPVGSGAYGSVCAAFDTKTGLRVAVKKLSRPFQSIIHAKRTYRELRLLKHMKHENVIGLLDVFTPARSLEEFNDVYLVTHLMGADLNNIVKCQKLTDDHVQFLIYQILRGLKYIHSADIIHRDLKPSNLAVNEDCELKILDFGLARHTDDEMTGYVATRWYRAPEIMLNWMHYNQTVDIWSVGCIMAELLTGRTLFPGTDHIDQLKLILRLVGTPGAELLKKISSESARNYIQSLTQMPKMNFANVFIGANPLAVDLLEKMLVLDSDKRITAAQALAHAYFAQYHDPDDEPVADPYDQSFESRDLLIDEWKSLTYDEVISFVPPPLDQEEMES

[18] = target: Epidermal growth factor receptor (Homo sapiens) (UniProt P00533); experiment: Inhibition of EGFR at 10 uM by HotSpot assay
[19] = target: BDNF/NT-3 growth factors receptor (Homo sapiens) (UniProt Q16620); experiment: Inhibition of NTRK2 at 10 uM by HotSpot assay
[20] = target: Rho-associated protein kinase 1 (Homo sapiens) (UniProt Q13464); experiment: Inhibition of ROCK1 at 10 uM by HotSpot assay
[21] = target: Platelet-derived growth factor receptor beta (Homo sapiens) (UniProt P09619); experiment: Inhibition of PDGFRbeta at 10 uM by HotSpot assay
Platelet-derived growth factor receptor beta (Homo sapiens), sequence (P09619 whole entry): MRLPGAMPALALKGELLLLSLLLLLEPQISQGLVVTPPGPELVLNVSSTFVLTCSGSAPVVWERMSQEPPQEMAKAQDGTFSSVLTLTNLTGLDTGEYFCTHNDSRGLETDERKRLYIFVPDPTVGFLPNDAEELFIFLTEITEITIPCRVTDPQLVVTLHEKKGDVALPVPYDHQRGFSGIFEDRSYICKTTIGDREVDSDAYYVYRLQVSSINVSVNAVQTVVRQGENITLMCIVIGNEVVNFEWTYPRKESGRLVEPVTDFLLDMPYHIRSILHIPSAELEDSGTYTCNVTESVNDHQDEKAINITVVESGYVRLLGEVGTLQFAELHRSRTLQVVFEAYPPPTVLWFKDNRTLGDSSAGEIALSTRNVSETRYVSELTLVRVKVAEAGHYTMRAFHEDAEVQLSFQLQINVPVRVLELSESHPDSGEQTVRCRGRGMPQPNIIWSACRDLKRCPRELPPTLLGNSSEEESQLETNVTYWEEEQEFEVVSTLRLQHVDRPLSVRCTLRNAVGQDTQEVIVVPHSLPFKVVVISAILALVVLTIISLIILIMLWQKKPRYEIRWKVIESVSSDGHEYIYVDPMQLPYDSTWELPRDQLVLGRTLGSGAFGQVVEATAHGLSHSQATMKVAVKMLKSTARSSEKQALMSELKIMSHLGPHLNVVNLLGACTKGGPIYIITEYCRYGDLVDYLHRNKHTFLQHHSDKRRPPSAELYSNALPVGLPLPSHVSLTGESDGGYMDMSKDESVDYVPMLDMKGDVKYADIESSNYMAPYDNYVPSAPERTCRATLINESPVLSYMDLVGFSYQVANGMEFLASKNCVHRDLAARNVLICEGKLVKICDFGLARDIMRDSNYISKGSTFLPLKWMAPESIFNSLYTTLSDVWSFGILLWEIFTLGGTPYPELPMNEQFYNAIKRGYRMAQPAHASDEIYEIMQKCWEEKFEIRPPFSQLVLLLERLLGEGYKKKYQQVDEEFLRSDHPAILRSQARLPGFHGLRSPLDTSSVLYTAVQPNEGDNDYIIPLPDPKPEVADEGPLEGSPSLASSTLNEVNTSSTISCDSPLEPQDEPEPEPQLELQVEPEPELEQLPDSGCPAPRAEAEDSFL

[22] = target: Serine/threonine-protein kinase PAK 2 (Homo sapiens) (UniProt Q13177); experiment: Inhibition of PAK2 at 10 uM by HotSpot assay
Serine/threonine-protein kinase PAK 2 (Homo sapiens), sequence (Q13177 whole entry): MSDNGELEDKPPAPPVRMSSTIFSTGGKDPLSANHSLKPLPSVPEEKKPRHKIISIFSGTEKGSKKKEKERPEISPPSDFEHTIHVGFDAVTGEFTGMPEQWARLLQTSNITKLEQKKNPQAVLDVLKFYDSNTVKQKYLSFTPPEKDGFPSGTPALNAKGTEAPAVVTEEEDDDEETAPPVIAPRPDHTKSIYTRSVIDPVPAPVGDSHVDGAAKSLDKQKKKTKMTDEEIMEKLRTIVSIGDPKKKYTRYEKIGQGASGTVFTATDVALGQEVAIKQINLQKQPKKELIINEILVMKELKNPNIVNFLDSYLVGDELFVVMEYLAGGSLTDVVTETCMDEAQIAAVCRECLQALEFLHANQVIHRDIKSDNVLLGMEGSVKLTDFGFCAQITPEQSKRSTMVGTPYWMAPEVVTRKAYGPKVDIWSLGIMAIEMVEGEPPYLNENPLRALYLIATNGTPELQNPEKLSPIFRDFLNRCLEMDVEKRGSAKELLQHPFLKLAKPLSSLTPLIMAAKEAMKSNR

With `CC(=O)c1ccccc1-c1ccc(-c2ccnc(NC(=O)Nc3cc(N4CCOCC4)cc(C(F)(F)F)c3)n2)cn1` the growth at 0.001 µM (SR) was 94%, the growth at 1 µM (SK-MEL-28) was 4% and the growth at 0.01 µM (HCC 2998 [1]) was 113%. The growth at 10 µM [2] was 89%, the growth at 0.1 µM (PC-3 [3]) was 92% and the GI50 (PC-3 [4]; Homo sapiens, PC-3, 48 h) was over 100 µM. The IC50 (PC-3 [4]; pc-3) was “Not Active”, the growth at 10 µM (HL-60(TB)) was 107% and the growth at 1 µM (HCC 2998 [5]) was 114%. It also gave a growth at 1 µM (MCF7) of 90%, a growth at 1 µM (NCI-H226) of 53% and a growth at 0.001 µM (RXF 393) of 101%. For the same molecule, the growth at 10 µM (HCC 2998 [6]) was 135%.
For `CC(=O)Nc1cccc(-c2ccc(-c3ccnc(NC(=O)Nc4cc(C(F)(F)F)cc(C(F)(F)F)c4)n3)cn2)c1.Cl`, the inhibition [7] was under 50%, the inhibition [8] was under 50% and the inhibition [9] was under 50%. For the same molecule, the inhibition [10] was under 50%, the inhibition [11] was under 50% and the inhibition [12] was under 50%. It also gave an inhibition [13] of under 50%, an inhibition [14] of under 50% and an inhibition [15] of 60%. The inhibition [16] was 60%, the inhibition [17] was under 50% and the inhibition [18] was under 50%. The inhibition [19] was under 50%, the inhibition [20] was under 50% and the inhibition [21] was under 50%. The inhibition [22] was under 50%.
